# Reference: publication PMC4000071 (Journal of Toxicologic Pathology, 2014)
# Legend:
# [1] = target: 5-HT1B receptors in the rat cerebral cortex (Rattus norvegicus, UniProt P28564); assay: 5-HT1B receptor binding in rat cerebral cortex
# adrenergic α1B receptor = target: T1, adrenergic α1B receptor (Homo sapiens, UniProt P35368); assay: secondary pharmacology screens, α1B; format: biochemical; details: 10 µM
# T1 sequence (P35368 1-520): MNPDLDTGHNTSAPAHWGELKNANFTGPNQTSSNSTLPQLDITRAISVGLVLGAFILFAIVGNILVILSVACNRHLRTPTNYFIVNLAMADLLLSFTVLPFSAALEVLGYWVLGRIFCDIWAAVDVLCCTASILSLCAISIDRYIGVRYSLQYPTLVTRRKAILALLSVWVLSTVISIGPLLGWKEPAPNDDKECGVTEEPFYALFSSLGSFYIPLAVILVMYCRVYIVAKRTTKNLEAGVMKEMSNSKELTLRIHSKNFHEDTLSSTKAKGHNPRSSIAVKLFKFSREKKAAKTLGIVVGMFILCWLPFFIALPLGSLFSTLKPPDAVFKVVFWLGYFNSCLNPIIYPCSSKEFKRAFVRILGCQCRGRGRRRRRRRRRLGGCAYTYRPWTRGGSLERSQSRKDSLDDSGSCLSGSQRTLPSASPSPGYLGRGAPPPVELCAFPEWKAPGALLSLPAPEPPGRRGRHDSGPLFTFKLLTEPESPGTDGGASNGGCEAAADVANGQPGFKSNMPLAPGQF
# [2] = test system: mitochondrial oxidative phosphorylation; assay: mitochondrial oxidative phosphorylation inhibition; format: biochemical; details: unpublished data
# rat [3] = assay: 14-day rat study; format: in vivo; details: 14-day study, unpublished data
# beagle dogs [4] = assay: 3-month toxicity study, in-life, clinical pathology and pathology; format: in vivo
# Summary of the method: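 Beagles aged 9 months received 0, 7, 15 or 30 mg/kg/day by oral gavage for 3 months in 0.1 M lactic acid (pH 3.0). Groups were 3/sex/dose, with 3/sex added for 5-week recovery in control and high dose. Neurologic examination was done. Clinical pathology: pretest, Weeks 6, 13, end of recovery. Full tissue list including dorsal root ganglia. Eyes/optic nerve fixed in Davidson's, sciatic nerve in Bouin's, others in formalin. Sections ~5 µm, H&E.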
# 1-month = format: in vivo, beagle dogs; details: dog; for mean brain concentration relative to that at 2.3 mg/kg: 4 weeks
# Summary of the method: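 Beagles (7 males, 5 females) were dosed once daily by oral gavage for 4 weeks at 0, 2.3, 14 or 47 mg/kg/day. The vehicle was 0.1 M lactic acid in water (pH 3.0) at 5 mL/kg. Plasma was sampled on Days 1, 7 and 28. At necropsy, brain stem, hippocampus and frontal lobe were taken for drug measurement. Terminal plasma and brain concentrations are reported.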
# beagle dogs [5] = assay: 1-month; format: in vivo
# dogs = assay: cardiovascular telemetry study in dogs; format: in vivo; details: dog
# rat [6] = assay: rat 1- and 3-month repeat dose toxicity; format: in vivo
# [7] = rat systemic and brain exposure; format: in vivo; details: 25 mg/kg/day (NOEL for neuropathology), unpublished results
# [8] = target: human 5-hydroxytryptamine 1B (serotonin, or 5-HT1B) receptor; details: antagonist; cited from earlier work
# guinea pig = details: 0.6 µmol/kg. p.o.; cited from earlier work
# brain 5-HT1B receptors = details: cited from earlier work
# [9] = cited from earlier work
# [10] = man, 5 mg projected efficacious dose; cited from earlier work
# [11] = Female 15 mg/kg/day (N=3), 3 months
# [12] = Female 15 mg/kg/day (N=3), 3 months, highest incidence shown
# [13] = Female 30 mg/kg/day (N=2), after 5 weeks of recovery
# [14] = Female 30 mg/kg/day (N=5), after 3 months of dosing
# [15] = Male 7 mg/kg/day (N=3), 3 months, highest incidence shown
# [16] = Male 15 mg/kg/day (N=3), 3 months
# [17] = Male 15 mg/kg/day (N=3), 3 months, highest incidence shown
# [18] = Male 30 mg/kg/day (N=3), 3 months
# [19] = Male 30 mg/kg/day (N=3), 3 months, highest incidence shown
# [20] = Male 30 mg/kg/day (N=3), after 5 weeks of recovery
# [21] = Male 30 mg/kg/day (N=6), after 3 months of dosing
# [22] = dog, 30 mg/kg/day 3 months then 5-week recovery
# [23] = dog, 30 mg/kg/day males, Week 3 until end of dosing
# [24] = dog, 30 mg/kg/day, after 3 months
# 5-HT1B receptors in the rat cerebral cortex, sequence (P28564 whole entry): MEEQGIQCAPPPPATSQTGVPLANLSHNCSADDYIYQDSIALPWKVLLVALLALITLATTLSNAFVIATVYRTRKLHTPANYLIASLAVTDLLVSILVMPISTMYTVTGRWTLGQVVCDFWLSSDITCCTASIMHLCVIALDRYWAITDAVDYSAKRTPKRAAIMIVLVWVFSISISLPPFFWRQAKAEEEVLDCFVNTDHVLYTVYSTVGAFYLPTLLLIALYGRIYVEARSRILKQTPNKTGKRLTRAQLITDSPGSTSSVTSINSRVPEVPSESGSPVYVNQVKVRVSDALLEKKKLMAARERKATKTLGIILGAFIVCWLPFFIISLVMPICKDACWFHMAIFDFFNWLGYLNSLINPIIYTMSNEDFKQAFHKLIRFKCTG
compound,measurement,setting,value
"COc1cc2c(c(N3CCN(C)CC3)c1)O[C@@H](C(=O)Nc1ccc(N3CCOCC3)cc1)CC2 [AZD3783, (2R)-6-methoxy-8-(4-methylpiperazin-1-yl)-N-(4-morpholin-4-ylphenyl) chromane-2-carboxamide]",Ki,[1]; rat cerebral cortex,51 nM
same,affinity lower than for the guinea pig or human 5-HT1B receptors,[1]; rat vs guinea pig or human,approximately 4 fold
same,activity at adrenergic α1B receptor,adrenergic α1B receptor,antagonist
same,inhibition of mitochondrial oxidative phosphorylation,[2],not a direct inhibitor
same,PLD in tissues,rat [3],dose-dependent PLD in a limited number of tissues
same,"D.R. ganglion: cerv., thoracic, lumbar: Vacuolation; ganglion cell (incidence)","beagle dogs [4]; Female 7 mg/kg/day (N=3), 3 months, highest incidence shown",2
same,Ophthalmologic finding: Normal (number of dogs),"beagle dogs [4]; Female 7 mg/kg/day (N=3), after 3 months of dosing",3
same,Brain: Degeneration/necrosis; neuronal (incidence),beagle dogs [4]; [11],1
same,Brain: Degeneration: nerve fiber (incidence),beagle dogs [4]; [11],1
same,Brain: Gliosis (incidence),beagle dogs [4]; [11],1
same,Brain: Vacuolation: neuronal (incidence),beagle dogs [4]; [11],2
same,"D.R. ganglion: cerv., thoracic, lumbar: Inflammation (incidence)",beagle dogs [4]; [12],2
same,"D.R. ganglion: cerv., thoracic, lumbar: Vacuolation; ganglion cell (incidence)",beagle dogs [4]; [12],3
same,Ophthalmologic finding: Normal (number of dogs),"beagle dogs [4]; Female 15 mg/kg/day (N=3), after 3 months of dosing",3
same,Ophthalmologic finding: Chorioretinal scar (number of dogs),beagle dogs [4]; [13],1
same,Ophthalmologic finding: Normal (number of dogs),beagle dogs [4]; [13],1
same,Ophthalmologic finding: Retinal detachment (number of dogs),beagle dogs [4]; [13],1
same,Ophthalmologic finding: Normal (number of dogs),beagle dogs [4]; [14],2
same,Ophthalmologic finding: Retinal detachment (number of dogs),beagle dogs [4]; [14],2
same,Ophthalmologic finding: Retinal hemorrhage (number of dogs),beagle dogs [4]; [14],2
same,Ophthalmologic finding: Vitreal hemorrhage (number of dogs),beagle dogs [4]; [14],1
same,"D.R. ganglion: cerv., thoracic, lumbar: Inflammation (incidence)",beagle dogs [4]; [15],1
same,"D.R. ganglion: cerv., thoracic, lumbar: Vacuolation; ganglion cell (incidence)",beagle dogs [4]; [15],1
same,Ophthalmologic finding: Normal (number of dogs),"beagle dogs [4]; Male 7 mg/kg/day (N=3), after 3 months of dosing",3
same,Brain: Degeneration: nerve fiber (incidence),beagle dogs [4]; [16],1
same,Brain: Vacuolation: neuronal (incidence),beagle dogs [4]; [16],3
same,"Eye/Optic nerve: Degeneration, optic nerve fiber (incidence)",beagle dogs [4]; [16],1
same,Eye/Optic nerve: Inflammation: retina (incidence),beagle dogs [4]; [16],1
same,"D.R. ganglion: cerv., thoracic, lumbar: Degeneration: nerve fiber (incidence)",beagle dogs [4]; [17],2
same,"D.R. ganglion: cerv., thoracic, lumbar: Inflammation (incidence)",beagle dogs [4]; [17],2
same,"D.R. ganglion: cerv., thoracic, lumbar: Vacuolation; ganglion cell (incidence)",beagle dogs [4]; [17],3
same,Ophthalmologic finding: Normal (number of dogs),"beagle dogs [4]; Male 15 mg/kg/day (N=3), after 3 months of dosing",3
same,Brain: Degeneration/necrosis; neuronal (incidence),beagle dogs [4]; [18],3
same,Brain: Degeneration: nerve fiber (incidence),beagle dogs [4]; [18],3
same,Brain: Gliosis (incidence),beagle dogs [4]; [18],3
same,Brain: Inflammation: perivascular (incidence),beagle dogs [4]; [18],3
same,Brain: Vacuolation: neuronal (incidence),beagle dogs [4]; [18],3
same,"Eye/Optic nerve: Degeneration, optic nerve fiber (incidence)",beagle dogs [4]; [18],1
same,Eye/Optic nerve: Inclusion: retina (incidence),beagle dogs [4]; [18],3
same,Eye/Optic nerve: Inflammation: retina (incidence),beagle dogs [4]; [18],1
same,Sciatic nerve: Degeneration: nerve fiber (incidence),beagle dogs [4]; [18],1
same,"D.R. ganglion: cerv., thoracic, lumbar: Degeneration: nerve fiber (incidence)",beagle dogs [4]; [19],3
same,"D.R. ganglion: cerv., thoracic, lumbar: Inflammation (incidence)",beagle dogs [4]; [19],2
same,"D.R. ganglion: cerv., thoracic, lumbar: Vacuolation; ganglion cell (incidence)",beagle dogs [4]; [19],3
same,"Spinal cord, cerv., thoracic, lumbar: Degeneration: nerve fiber (incidence)",beagle dogs [4]; [19],2
same,Ophthalmologic finding: Chorioretinal scar (number of dogs),beagle dogs [4]; [20],2
same,Ophthalmologic finding: Tepatum hyperreflectivity (number of dogs),beagle dogs [4]; [20],1
same,Ophthalmologic finding: Normal (number of dogs),beagle dogs [4]; [21],2
same,Ophthalmologic finding: Retinal detachment (number of dogs),beagle dogs [4]; [21],2
same,Ophthalmologic finding: Retinal hemorrhage (number of dogs),beagle dogs [4]; [21],3
same,Ophthalmologic finding: Vitreal hemorrhage (number of dogs),beagle dogs [4]; [21],1
same,GLDH increase vs pretest,"beagle dogs [4]; decedent female, 30 mg/kg/day",2 fold
same,WBC increase vs pretest,"beagle dogs [4]; decedent female, 30 mg/kg/day",< 2 fold
same,neutrophils increase vs pretest,"beagle dogs [4]; decedent female, 30 mg/kg/day",2 fold
same,bile increase vs pretest,"beagle dogs [4]; decedent female, 30 mg/kg/day, Day 84",5 fold
same,brain findings after recovery,beagle dogs [4]; [22],extensive neuronal loss accompanied by marked astrogliosis
same,reversibility of pathological lesions (except thymus and bone marrow),beagle dogs [4]; [22],still present after the 5-week recovery period
same,ALT group mean elevation vs. pretest,beagle dogs [4]; [23],ca. 2 fold
same,GLDH group mean elevation vs. pretest,beagle dogs [4]; [23],ca. 4 fold
same,platelet counts increase,beagle dogs [4]; [24],24–30%
same,reticulocytes (% and total count) decrease,beagle dogs [4]; [24],42–50%
same,NOEL,"beagle dogs [4]; dog, 3-month study",not established
same,severity of lesions in the brain,"beagle dogs [4]; dog, 3-month, 15 and 30 mg/kg/day",dose-related and ranged from slight to moderate
same,ophthalmologic observations,"beagle dogs [4]; dog, 3-month, Week 6 examination",No treatment-related ophthalmologic observations
same,gallbladder microscopic findings,"beagle dogs [4]; dog, 3-month, all treated groups",pigment deposit (lamina propria) was noted in all animals in the treated groups
same,mean brain concentration relative to that at 2.3 mg/kg,1-month; 14 mg/kg,38 fold
same,mean brain concentration relative to that at 2.3 mg/kg,1-month; 47 mg/kg,460 fold
same,brain/plasma concentration ratio,"1-month; across the dose range, after 4 weeks of dosing",approximately 4
same,brain microscopic findings,"beagle dogs [5]; 2.3 mg/kg/day, 4 weeks",No treatment-related microscopic change in the brain
same,"brain microscopic findings, other three dogs","beagle dogs [5]; 47 mg/kg/day, 4 weeks",minimal to moderate foamy cytoplasmic vacuolation of neurons
same,mortality,"beagle dogs [5]; a male in the 47 mg/kg/day group, severe clinical signs",euthanized on Day 20
same,"brain microscopic findings, decedant","beagle dogs [5]; male, 47 mg/kg/day, euthanized Day 20","neuronal degeneration and necrosis microscopically, accompanied by minimal gliosis in the medulla oblongata"
same,brain microscopic findings,"beagle dogs [5]; two dogs, 14 mg/kg/day, 4 weeks","minimal granular, yellowish pigmentation in the cytoplasm of neurons in the medulla oblongata"
same,cardiovascular effect (telemetry),dogs; 14 mg/kg/day,no effect
same,cardiovascular effect (telemetry),dogs; 47 mg/kg,modest tachycarda with decrease in blood pressure
same,PLD,rat [6],caused generalized PLD
same,nervous tissue pathology,"rat [6]; 1 month, 126 mg/kg/day",minimal neuronal vacuolation in the DRG and brain stem
same,"nervous tissue pathology (DRG, brain stem, spinal cord)","rat [6]; 3 months, 100 mg/kg/day, unpublished results",minimal to slight neuronal vacuolation with eosinophilic deposits
same,AUC,[7],84 µM·h
same,Ki,[8],12.5 nM
same,anxiolytic and anti-depressant efficacy,guinea pig,elicit effects indicative of anxiolytic and anti-depressant efficacy
same,extracellular serotonin in the brain,guinea pig,increase extracellular serotonin in the brain
same,binding to brain 5-HT1B receptors (PET),brain 5-HT1B receptors; human subjects,bind dose-dependently
same,receptor occupancy in brain region,"brain 5-HT1B receptors; man, 5 mg dose",50%
same,blood brain barrier crossing,[9],readily crosses the blood brain barrier
same,estimated AUC,[10],0.383 µM·h
